Source: PMC9925696 (Neuro-Oncology, 2022)
“Also recorded” adds a separate entry of the source. Marks after values point to notes of the source that are not given here.

What was measured:
[1] = Safety evaluation; assay type: in vivo, human
Summary of the method: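 Adults (≥20 years) with recurrent/progressive grade 2-4 IDH1-R132 glioma received oral twice-daily dosing in 21-day cycles at 125-1400 mg (six levels). Escalation used a modified continual reassessment method (Bayesian logistic regression, overdose control) with cohorts of 3-6 patients and DLT assessment over the 21-day cycle. TEAEs were recorded up to 28 days after the last dose, graded by CTCAE v4.0 and counted once per patient at worst severity. LVEF was monitored by echocardiography or MUGA.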

[2] = Plasma pharmacokinetics of DS-1001; assay type: in vivo, human; details: for Increase in Cmax and AUC0-8 h with dose: day 1 and day 8 of cycle 1
[3] = test system: recurrent/progressive IDH1-mutant (R132) glioma; assay: Tumor response by RANO / RANO-LGG, PFS, treatment duration; assay type: in vivo, human; details: for Duration of CR: still on treatment
Summary of the method: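 MRI was performed every 6 weeks. Investigators classed tumors at enrollment as contrast-enhancing (assessed by RANO) or non-enhancing (assessed by RANO-LGG). Longest and orthogonal diameters were measured on the largest FLAIR/T2 slice. Best overall response required a confirmatory scan at least 4 weeks later. ORR counted CR, PR and MR. PFS ran from first dose to progression or death. Dosing was oral twice daily, continued until progression or intolerable toxicity.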

[4] = DS-1001 concentration in resected tumor tissue, plasma and CSF; assay type: in vivo, human; details: for DS-1001 concentration in resected tumor tissue: free form
Summary of the method: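 Drug levels were measured by validated LC-MS/MS and expressed as the free form. CSF was collected at screening and on cycle 1 day 15 (±3 days). Resected tumor and matched plasma were taken on the day of salvage surgery, after oral twice-daily dosing continued until surgery. Where a patient gave several tumor samples, the range is given. The brain/plasma ratio used the matched plasma sample.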

[5] = test system: D-2-hydroxyglutarate (D-2-HG); assay: D-2-HG concentration in resected tumor tissue; assay type: in vivo, human
Summary of the method: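 Patients with IDH1-R132 glioma who were scheduled for salvage surgery after progression took the oral test compound twice daily until surgery. Tumor was resected on the day of surgery, homogenized in 0.1 w/v% bovine serum albumin solution, and derivatized with diacetyl-l-tartaric anhydride. D-2-HG was then quantified by LC-MS/MS against a commercial D-2-HG reference standard. On-treatment values were compared with matched archived frozen tumor from previous surgery, where available.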

[6] = mice, preclinical; cited from earlier work
[7] = test system: orthotopic patient-derived xenograft model; details: continuous administration, preclinical; cited from earlier work
[8] = 12 non-enhancing tumors, RANO-LGG
[9] = non-enhancing (n = 12), RANO-LGG
[10] = Patient #003, 500 mg bid, 16.9 h after last dose
[11] = Patient #006, 700 mg bid, 7.2 h after last dose

SMILES: Cc1cn(C(=O)c2c(-c3c(Cl)cc(Cl)cc3Cl)noc2C(C)(C)F)c2cccc(/C=C/C(=O)O)c12 [DS-1001]
- Patients with at least 1 AE of any grade or causality ([1]; 45 of 47): 95.7%
- Tolerability / safety profile ([1]; 125-1400 mg bid oral): well tolerated; also recorded: favorable safety profile
- Maximum tolerated dose (MTD) ([1]; 125-1400 mg bid oral, highest dose level 1400 mg bid): not reached
- Alanine aminotransferase increased, all grades ([1]; N = 47): 4 (8.5) n (%)
- Alanine aminotransferase increased, grade 3 ([1]; N = 47): 3 (6.4) n (%)
- All AEs, grade 3 ([1]; N = 47): 20 (42.6) n (%)
- Alopecia, all grades ([1]; N = 47): 13 (27.7) n (%)
- Alopecia, grade 3 ([1]; N = 47): 0 n (%)
- Arthralgia, all grades ([1]; N = 47): 13 (27.7) n (%)
- Arthralgia, grade 3 ([1]; N = 47): 1 (2.1) n (%)
- Aspartate aminotransferase increased, all grades ([1]; N = 47): 3 (6.4) n (%)
- Aspartate aminotransferase increased, grade 3 ([1]; N = 47): 2 (4.3) n (%)
- Back pain, all grades ([1]; N = 47): 10 (21.3) n (%)
- Back pain, grade 3 ([1]; N = 47): 0 n (%)
- Decreased appetite, all grades ([1]; N = 47): 5 (10.6) n (%)
- Decreased appetite, grade 3 ([1]; N = 47): 0 n (%)
- Diarrhea, all grades ([1]; N = 47): 22 (46.8) n (%)
- Diarrhea, grade 3 ([1]; N = 47): 2 (4.3) n (%)
- Dose interruption due to arthralgia ([1]; N = 47): 10.6%
- Dose interruption due to neutrophil count decreased ([1]; N = 47): 12.8%
- Dose reduction associated with alanine aminotransferase increased ([1]; N = 47): 4.3%
- Dose reduction associated with arthralgia ([1]; N = 47): 10.6%
- Dose reduction associated with back pain ([1]; N = 47): 6.4%
- Dose reduction associated with neck pain ([1]; N = 47): 2.1%
- Dose reduction associated with neutrophil count decreased ([1]; N = 47): 6.4%
- Dose reduction associated with white blood cell count decreased ([1]; N = 47): 4.3%
- Dry skin, all grades ([1]; N = 47): 10 (21.3) n (%)
- Dry skin, grade 3 ([1]; N = 47): 0 n (%)
- Feces soft, all grades ([1]; N = 47): 6 (12.8) n (%)
- Feces soft, grade 3 ([1]; N = 47): 0 n (%)
- Grade 4 or 5 AEs or serious drug-related AEs ([1]; N = 47): No grade 4 or 5 AEs or serious drug-related AEs were reported
- Headache, all grades ([1]; N = 47): 11 (23.4) n (%)
- Headache, grade 3 ([1]; N = 47): 1 (2.1) n (%)
- Hypophosphatemia, all grades ([1]; N = 47): 2 (4.3) n (%)
- Hypophosphatemia, grade 3 ([1]; N = 47): 2 (4.3) n (%)
- Nasopharyngitis, all grades ([1]; N = 47): 7 (14.9) n (%)
- Nasopharyngitis, grade 3 ([1]; N = 47): 0 n (%)
- Nausea, all grades ([1]; N = 47): 12 (25.5) n (%)
- Nausea, grade 3 ([1]; N = 47): 0 n (%)
- Neutrophil count decreased, all grades ([1]; N = 47): 7 (14.9) n (%)
- Neutrophil count decreased, grade 3 ([1]; N = 47): 6 (12.8) n (%)
- Patients with TEAEs associated with dose reduction ([1]; N = 47): 27.7%
- Patients with at least 1 dose interruption due to TEAEs ([1]; N = 47): 57.4%
- Patients with at least 1 grade 3 AE (TEAE) ([1]; N = 47): 42.6%
- Pruritus, all grades ([1]; N = 47): 14 (29.8) n (%)
- Pruritus, grade 3 ([1]; N = 47): 0 n (%)
- Rash, all grades ([1]; N = 47): 11 (23.4) n (%)
- Rash, grade 3 ([1]; N = 47): 0 n (%)
- Skin hyperpigmentation, all grades ([1]; N = 47): 25 (53.2) n (%)
- Skin hyperpigmentation, grade 3 ([1]; N = 47): 0 n (%)
- Vomiting, all grades ([1]; N = 47): 9 (19.1) n (%)
- Vomiting, grade 3 ([1]; N = 47): 0 n (%)
- White blood cell count decreased, all grades ([1]; N = 47): 3 (6.4) n (%)
- White blood cell count decreased, grade 3 ([1]; N = 47): 3 (6.4) n (%)
- Alanine aminotransferase increased, grade 3 ([1]; N = 47, text): 6.4%
- Alopecia, any grade ([1]; N = 47, text): 27.7%
- Arthralgia, any grade ([1]; N = 47, text): 27.7%
- Aspartate aminotransferase increased, grade 3 ([1]; N = 47, text): 4.3%
- Back pain, any grade ([1]; N = 47, text): 21.3%
- Diarrhea, any grade ([1]; N = 47, text): 46.8%
- Diarrhea, grade 3 ([1]; N = 47, text): 4.3%
- Dry skin, any grade ([1]; N = 47, text): 21.3%
- Headache, any grade ([1]; N = 47, text): 23.4%
- Hypophosphatemia, grade 3 ([1]; N = 47, text): 4.3%
- Nausea, any grade ([1]; N = 47, text): 25.5%
- Neutrophil count decreased, grade 3 ([1]; N = 47, text): 12.8%
- Pruritus, any grade ([1]; N = 47, text): 29.8%
- Rash, any grade ([1]; N = 47, text): 23.4%
- Skin hyperpigmentation, any grade ([1]; N = 47, text): 53.2%
- White blood cell count decreased, grade 3 ([1]; N = 47, text): 6.4%
- Dose-limiting toxicity (DLT) ([1]; at 1000 mg bid): One DLT, grade 3 white blood cell count decreased
- Dose modification due to pain ([1]; doses ≤250 mg bid): no dose modification due to pain
- Dose modification due to pain ([1]; doses ≥500 mg bid): most patients who received long-term administration of DS-1001 required dose modifications due to episodes of pain
- Discontinued due to an AE (alanine aminotransferase increased) ([1]; of 39 patients who discontinued): 1 patients
- All AEs, all grades ([1]; safety analysis set N = 47): 45 (95.7) n (%)
- Increase in Cmax and AUC0-8 h with dose ([2]; 125 to 700 mg bid): approximately dose-proportional
- Increase in Cmax and AUC0-8 h with dose ([2]; 700 to 1400 mg bid): less than dose-proportional
- Median Tmax across dose range ([2]; day 1 of cycle 1, 125-1400 mg bid): 2 to 6 h
- Median Tmax across dose range ([2]; day 8 of cycle 1, 125-1400 mg bid): 2 to 4 h
- Steady-state levels achieved (plasma trough plateau) ([2]; most dose levels, except 1400 mg bid, data not shown): ≤ 4 days
- Response by 1p/19q codeletion status ([3]; 1p/19q-codeleted vs non-codeleted): Measurable response was observed in both 1p/19q-codeleted and non-codeleted cases
- Number of MRs [3, 8]: 3
- Number of PRs [3, 8]: 1
- Number of CRs ([3]; 35 enhancing tumors, RANO): 2
- Number of PRs ([3]; 35 enhancing tumors, RANO): 4
- Median response duration ([3]; both lesion types): has not been reached
- Doses at which responses were observed ([3]; data limited): ≥ 125 mg bid
- Confirmed best overall response: complete response ([3]; enhancing (n = 35), RANO): 2 (5.7) n (%)
- Confirmed best overall response: partial response ([3]; enhancing (n = 35), RANO): 4 (11.4) n (%)
- Confirmed best overall response: progressive disease ([3]; enhancing (n = 35), RANO): 17 (48.6) n (%)
- Confirmed best overall response: stable disease ([3]; enhancing (n = 35), RANO): 11 (31.4) n (%)
- Objective response rate ([3]; enhancing (n = 35), RANO): 6 (17.1) n (%)
- Confirmed best overall response: not evaluated ([3]; enhancing (n = 35), treatment discontinued before first response assessment): 1 (2.9)^b n (%)
- Median progression-free survival ([3]; enhancing glioma cohort, all doses, 95% CI 6.1 to 17.7 weeks): 10.4 weeks
- Median progression-free survival ([3]; enhancing glioma cohort, 95% CI 6.1 to 17.7 months (abstract)): 10.4 months
- Patients with tumor measurements decreased from baseline ([3]; enhancing tumors, 15 of 35): 42.9%
- Objective response rate ([3]; enhancing tumors, RANO): 17.1%
- Confirmed best overall response: not evaluated ([3]; non-enhancing (n = 12)): 0 (0.0) n (%)
- Confirmed best overall response: complete response [3, 9]: 0 (0.0) n (%)
- Confirmed best overall response: minor response [3, 9]: 3 (25.0) n (%)
- Confirmed best overall response: partial response [3, 9]: 1 (8.3) n (%)
- Confirmed best overall response: progressive disease [3, 9]: 0 (0.0) n (%)
- Confirmed best overall response: stable disease [3, 9]: 8 (66.7) n (%)
- Objective response rate [3, 9]: 4 (33.3) n (%)
- Median progression-free survival ([3]; non-enhancing glioma cohort, 95% CI 24.1 to not reached): not reached
- Patients with tumor measurements decreased from baseline ([3]; non-enhancing tumors, 11 of 12): 91.7%
- Objective response rate ([3]; non-enhancing tumors, RANO-LGG): 33.3%
- Duration of CR ([3]; patient with IDH1-mutant anaplastic oligodendroglioma): approximately 95 weeks
- Duration of CR ([3]; patient with astrocytoma (IDH-mutant, grade 4)): approximately 174 weeks
- Brain/plasma concentration ratio [4, 10]: 0.77
- DS-1001 concentration in resected tumor tissue [4, 10]: 5720 ng/g tissue
- Brain/plasma concentration ratio ([4]; Patient #004, 500 mg bid, 4.1, 4.2 h after last dose): 0.19
- Brain/plasma concentration ratio [4, 11]: 0.58
- DS-1001 concentration in resected tumor tissue [4, 11]: 6130 ng/g tissue
- DS-1001 in CSF ([4]; day 15 of cycle 1): appeared in CSF
- Brain / tumor distribution of DS-1001 ([4]; resected tumor samples, salvage surgery): favorable brain distribution; also recorded: a high drug concentration was detected in all resected tumor samples
- D-2-HG in on-treatment tumor tissue versus pre-treatment samples ([5]; 125 mg bid): significantly lower levels of D-2-HG compared with the pre-treatment samples
- D-2-HG in on-treatment tumor tissue versus archived samples ([5]; seven on-treatment samples, 125-700 mg bid): significantly lower amount of D-2-HG compared with pre-study archived samples; also recorded: extremely low compared with matched archived samples; also recorded: lower than archived samples; also recorded: significantly low levels of D-2-HG
- Distribution to the brain [6]: good distribution to the brain
- D-2-HG [7]: D-2-HG reduction
- Tumor growth [7]: Tumor growth inhibition
